An excerpt weighted towards active compounds, which were near 3% of everything screened.
SENP8 block-1: blocks the human protease SENP8; inhibition, % at 10 µM; purified SENP8, Z-RLRGG-aminoluciferin cleavage, luminescence; hit rate 1.2% among 330,000; in the data active means inhibition above about 50%
Target sequence (Q96LD8 whole entry, looked up): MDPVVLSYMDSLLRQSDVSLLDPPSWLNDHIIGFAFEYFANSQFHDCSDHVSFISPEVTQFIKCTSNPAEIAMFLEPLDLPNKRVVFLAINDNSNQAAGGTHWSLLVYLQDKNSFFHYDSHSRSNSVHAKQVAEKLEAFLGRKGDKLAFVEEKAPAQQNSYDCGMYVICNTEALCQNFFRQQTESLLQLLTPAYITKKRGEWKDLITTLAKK
Apaf-1 inh: inhibitors of human Apaf-1 apoptosome | O14727 | reconstituted apoptosome caspase-3 activity, DEVD-Rh110 fluorescence | inhibition, % at 20 µM | hit rate 0.71% among 330,000 | AID 489030; active means inhibition of at least 40% at 20 µM;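 further: plate controls were DMSO wells for no effect and DEVD-CHO caspase inhibitor wells for full effect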
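Medium: Hepes buffer, pH 7.5 / System: biochemical Apaf-1 apoptosome reconstitution / Measured by: Rh110 fluorescence, excitation 480 nm, emission 540 nm / Times: compound with Apaf-1, dATP, procaspase-3 30 min, then 50 min reaction, room temperature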
UBC13 inh: human UBC13 polyubiquitination inhibition | hit rate 0.47% among 330,000 | inhibition, % at 20 µM | P61088 | UBC13 polyubiquitin chain formation, TR-FRET; in the data active means inhibition above about 45%, passing the limit was not always enough
SENP6 inh: SENP6 protease inhibition. Q9GZR1. Recombinant SENP6 catalytic domain, aminoluciferin luminescence. inhibition, % at 10 µM. hit rate 1.8% among 330,000. AID 2599;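 active means inhibition above about 50% at the single tested dose, limit read from the data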;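 further: plate controls were DMSO wells with enzyme for no effect and DMSO wells lacking enzyme for full effect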
SENP7 inh: SENP7 protease inhibition; inhibition, % at 5 µM; recombinant SENP7, Z-RLRGG-aminoluciferin luminescence, 40 min; AID 434973; Q9BQF6; hit rate 1.5% among 330,000;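 active means inhibition above about 50% at the single test dose, limit read from the data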;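 further: plate controls were DMSO with enzyme for no effect and no enzyme buffer wells for full effect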
Target sequence (Q9BQF6 706-1050 limits assumed): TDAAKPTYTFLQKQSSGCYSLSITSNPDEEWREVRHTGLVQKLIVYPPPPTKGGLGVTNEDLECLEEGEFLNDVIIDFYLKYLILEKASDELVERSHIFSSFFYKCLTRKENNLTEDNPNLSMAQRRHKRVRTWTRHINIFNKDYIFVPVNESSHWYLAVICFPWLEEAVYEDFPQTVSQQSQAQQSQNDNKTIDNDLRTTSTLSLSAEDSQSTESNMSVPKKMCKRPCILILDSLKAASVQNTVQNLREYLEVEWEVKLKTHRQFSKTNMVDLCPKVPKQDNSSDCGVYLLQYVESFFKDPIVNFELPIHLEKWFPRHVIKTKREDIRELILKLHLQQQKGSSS
SENP8 block-2: SENP8 (human) protease inhibition; Q96LD8; recombinant SENP8, Nedd8 substrate fluorescence; inhibition, % at 20 µM; hit rate 0.64% among 360,000; AID 602440; in the data active means inhibition mostly above about 40%, no sharp cut-off; inactive means mostly below about 27%
SENP8 confirm: human SENP8 inhibition, confirmed | inhibition, % at 12.5 µM | shares compounds with SENP7 inh | hit rate 40% among 6,200 | Recombinant SENP8, Z-RLRGG-aminoluciferin luminescence, 60 min | AID 488912;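 active means mean inhibition across replicates above about 50%, limit read from the data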
SENP6 confirm: confirmation of human SENP6 protease inhibitors. hit rate 58% among 6,200. inhibition, % at 12.5 µM. shares compounds with SENP7 inh. AID 488915. recombinant SENP6, Z-RLRGG-aminoluciferin luminescence
SENP7 conf: human SENP7 inhibition, confirmed; shares compounds with SENP7 inh; recombinant SENP7, Z-RLRGG-aminoluciferin luminescence, 40 min; inhibition, % at 12.5 µM; hit rate 69% among 6,200; AID 488917
Casp3 select: inhibits human caspase-3 in SENP selectivity test | shares compounds with SENP7 inh | purified caspase-3, Z-DEVD-aminoluciferin luminescence, 60 min | inhibition, % at 12.5 µM | hit rate 60% among 6,200;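 active means mean inhibition above about 50%, limit read from the data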;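 further: plate controls were enzyme with DMSO for no effect and wells without caspase-3 for full effect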
Luc interf: counter-screen for SENP inhibitors: luminescence interference; hit rate 39% among 6,200; AID 488919; inhibition, % at 12.5 µM; shares compounds with SENP7 inh; Pre-incubated SENP8/Z-RLRGG-aminoluciferin, luciferase luminescence interference;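 active means mean inhibition above about 50% when retested at one dose, limit read from the data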;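 further: plate controls were DMSO wells with completed reaction for no effect and substrate without enzyme for full effect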
* marks the source's active call; other numbers are inactive results; · = no result given.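 How the source made its calls, unless noted: active means mean inhibition above about 50% in the one-dose retest (limit read from the data); inactive means the rest.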

SMILES	SENP8 block-1	Apaf-1 inh	UBC13 inh	SENP6 inh	SENP7 inh	SENP8 block-2	SENP8 confirm	SENP6 confirm	SENP7 conf	Casp3 select	Luc interf
COc1ccc(N2CCN(C(=O)C(=O)c3ccc(F)cc3)CC2)cc1	·	·	·	·	·	26	·	·	·	·	·
O=c1oc2cc(O)ccc2c2oc3cc(O)ccc3c12	69*	-41	10	74*	7	-376	45	50	89*	63*	12
COc1ccc(OC)c(/C=N/NC(=O)c2[nH]ncc2Br)c1	-7	5	15	-32	4	-414	·	·	·	·	·
Cc1ccc(Nc2nc(N)c3ccccc3n2)cc1Cl	97*	11	33	97*	98*	-289	99*	100*	103*	93*	85*
COc1cccc2oc3cc(C#CC4(O)CCCCC4)ccc3c(=O)c12	84*	38	25	81*	84*	-355	89*	89*	97*	72*	55*
CCCCCCN1C=C/C(=C\C=C(C#N)C#N)c2ccccc21	15	17	-36	26	17	29	·	·	·	·	·
C#CCOCCOCCOCCNc1nc(N2CCN(C(=O)[C@H](CCCCN)n3cc(C(N)[C@H](C)CC)nn3)CC2)nc(N2CCN(C(=O)[C@H](CCC(=O)O)n3cc(C(N)[C@H](C)CC)nn3)CC2)n1 (some centres undefined)	-5	8	11	1	1	17	·	·	·	·	·
COc1cc(NC(=O)Cn2cnc(S(=O)(=O)N3CCC(C)CC3)c2)cc(OC)c1OC	2	-5	8	-7	4	23	·	·	·	·	·
CCc1ccc(NC(=O)Cn2cnc3c(=O)n(C)c(=O)n(C)c32)cc1	3	-12	5	-15	-4	11	·	·	·	·	·
CC(=O)c1sc(Nc2nc3ccc(F)cc3s2)nc1C	53*	19	1	81*	30	-307	12	72*	90*	48	13
COc1ccc(NC(=O)c2cc(-c3cccc(OC)c3)on2)cc1	-14	-20	7	-20	5	18	·	·	·	·	·
CN(C)c1ccc(C=Nc2ccccc2C(N)=O)cc1	89*	10	0	93*	96*	-274	45	90*	101*	95*	32
O=C(c1cc2c(ccc3ccccc32)o1)N1CCCCC1	84*	29	-9	93*	91*	8	90*	90*	99*	86*	89*
COc1cc(C(C)=O)ccc1OCC(=O)Nc1cc(C)on1	-12	-2	-8	-19	-12	9	·	·	·	·	·
O=C(Nc1sc2c(c1C(=O)O)CCCCC2)c1ccccc1	95*	10	-12	99*	83*	-100	97*	100*	103*	98*	98*
Cc1c(N(C)S(=O)(=O)c2cccc(C(=O)NCc3cccnc3)c2)c(=O)n(-c2ccccc2)n1C	·	·	·	·	·	6	·	·	·	·	·
O=C1C(c2cc(=O)c3ccccc3[nH]2)=C(O)c2ccccc21	97*	-2	-24	98*	100*	23	94*	99*	103*	96*	95*
CC(=O)c1sc(NC(=O)C2CC(=O)N(Cc3ccccc3)C2)nc1-c1ccccc1 (centres undefined)	-36	15	-3	-35	6	0	·	·	·	·	·
O=c1c2ccccc2oc2cc(C#CC3(O)CCCCC3)ccc12	95*	16	4	98*	99*	11	98*	99*	102*	94*	75*
CCN(CC)C(=O)c1ccc2c(c1)nnn2C	-7	-4	-20	-11	-9	2	·	·	·	·	·
Cc1noc(NS(=O)(=O)c2ccc(NC(=O)Nc3ccc(Cl)c(Cl)c3)cc2)c1C	82*	21	-22	86*	16	21	89*	89*	95*	51*	85*
Cc1noc(C)c1CSCC(=O)Nc1nnc(CC(C)C)s1	-7	-11	-4	-7	9	6	·	·	·	·	·
Cc1cc2nc3c(=O)n(C4CCCCC4)c(=O)[nH]c3nc2cc1N	·	·	·	·	·	-127	·	·	·	·	·
COc1ccc(NC(=O)Nc2ccccc2C(N)=O)cc1	91*	-12	7	96*	96*	11	-2	95*	102*	98*	89*
O=C(Nc1ccc2nsnc2c1)c1ccc2c(c1)OCO2	65*	-16	7	67*	78*	-275	37	57*	88*	80*	46
SMILES	SENP8 block-1	Apaf-1 inh	UBC13 inh	SENP6 inh	SENP7 inh	SENP8 block-2	SENP8 confirm	SENP6 confirm	SENP7 conf	Casp3 select	Luc interf
COc1cccc(C(=O)Nc2ccc3c(C)cc(=O)oc3c2)c1	16	8	0	63*	71*	-343	13	15	11	29	7
Cc1ccc(SC/C(O)=C(\C#N)c2nc3ccccc3s2)cc1	25	8	-3	71*	0	29	6	22	13	16	8
COC(=O)c1c[nH]n2c(=O)c(Cl)c(C)nc12	34	-16	-9	64*	54*	-13	66*	57*	86*	88*	66*
N/C(=N\OC(=O)c1ccc(Br)cc1)c1ccccc1	94*	-8	-6	93*	99*	13	81*	96*	102*	97*	53*
O=C(COC(=O)c1ccc(O)cc1)Nc1cc(S(=O)(=O)N2CCOCC2)ccc1Cl	-6	3	-10	-11	-9	-5	·	·	·	·	·
CC(C)CN(C(=O)COC(=O)/C=C/c1ccc(Cl)c(Cl)c1)c1c(N)n(Cc2ccccc2)c(=O)[nH]c1=O	-6	5	-7	-7	-2	1	·	·	·	·	·
Cc1cc(C)nc(N/N=C2/CCCC/C2=C\c2ccccc2)n1	-12	8	-16	-8	-6	19	·	·	·	·	·
COc1ccc(S(=O)(=O)N(CC(=O)NCc2cccnc2)c2ccc(C)cc2)cc1OC	11	-8	1	-16	2	6	·	·	·	·	·
COC(=O)CCC(=O)OC1(C)C(=O)C=C2C=C(C3CC3)N(CCc3c[nH]c4ccccc34)C=C2C1=O (centres undefined)	5	28	-31	18	5	-22	·	·	·	·	·
O=C(NCC1COc2ccccc2O1)C1C2C=CC3(CN(Cc4ccccc4Cl)C(=O)C13)O2 (centres undefined)	-2	24	-12	8	-9	4	·	·	·	·	·
